Active and inactive are the calls of the source.
Tests used:
[1] = Synergistic cytotoxicity against human GIN28 cells assessed as combination index measured after 48 hrs in presence of 3-(4-chlorophenyl)-1-(2-chloro-2-phenylethyl)pyrazolo[3,4-d]pyrimidin-4-amine by Chou-Talalay assay; format: functional
Procedure, shortened: (§1)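 Each drug pair dosed at a 1:1 molar ratio on the GBM lines and incubated 48 h. CI computed from three independent IC50 experiments (n = 3), reported as mean ± SD.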

Homo sapiens [2] = species: Homo sapiens; assay: Induction of apoptotic death in human GIN28 cells assessed as nuclear fragmentation at 12.5 uM measured after 48 hrs by Hoechst 33342/propidium iodide staining based fluorescence microscopy analysis; format: functional, cell-based
Procedure, shortened: (§2)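 Cells dosed 48 h with 12.5 μM inhibitor, with 70% ethanol or DMEM (negative) as controls. Nuclei then double-stained with Hoechst 33342 and propidium iodide and examined by fluorescence microscopy.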

[3] = Apparent water solubility of the compound in PBS formulated with 900 ug/ml polymer Tween 80 at 100 ug/ml by UV-Visible spectral analysis; format: physicochemical; conditions: buffer
[4] = Additive cytotoxicity against human GIN8 cells assessed as combination index measured after 48 hrs in presence of 2-[[4-(2-phenylethylamino)-1-[styryl]pyrazolo[3,4-d]pyrimidin-6-yl]amino]ethanol by Chou-Talalay assay; format: functional; procedure, shortened: as §1
[5] = Additive cytotoxicity against human GCE28 cells assessed as combination index measured after 48 hrs in presence of 2-[[4-(2-phenylethylamino)-1-[styryl]pyrazolo[3,4-d]pyrimidin-6-yl]amino]ethanol by Chou-Talalay assay; format: functional; procedure, shortened: as §1
Homo sapiens [6] = species: Homo sapiens; assay: Induction of apoptotic death in human GIN8 cells assessed as nuclear fragmentation at 12.5 uM measured after 48 hrs by Hoechst 33342/propidium iodide staining based fluorescence microscopy analysis; format: functional, cell-based; procedure, shortened: as §2
Homo sapiens [7] = species: Homo sapiens; assay: Induction of apoptotic death in human GIN28 cells assessed as […] at 12.5 uM measured after 48 hrs by Hoechst 33342/propidium iodide staining based fluorescence microscopy analysis; format: functional, cell-based; procedure, shortened: as §2
[8] = Apparent water solubility of the compound in PBS formulated with 900 ug/ml polymer PVPVA at 100 ug/ml by UV-Visible spectral analysis; format: physicochemical; conditions: buffer
Homo sapiens [9] = species: Homo sapiens; assay: Induction of apoptotic death in human GIN8 cells assessed as presence of apoptotic bodies at 12.5 uM measured after 48 hrs by Hoechst 33342/propidium iodide staining based fluorescence microscopy analysis; format: functional, cell-based; procedure, shortened: as §2
Homo sapiens [10] = species: Homo sapiens; assay: Induction of apoptosis in human GCE28 cells assessed as increase in caspase 3/7 activation at 12.5 uM measured after 48 hrs by CellEvent caspase 3/7 probe based fluorescence analysis; format: functional, cell-based
Procedure, shortened: (§3)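 Cells exposed 48 h to compounds diluted in 10% FBS DMEM. Activated caspase-3/7 detected with the CellEvent probe. Staurosporine 10.0 μM served as reference inducer. Mean ± SEM (n = 3). Two-way ANOVA with Dunnett's test.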

Homo sapiens [11] = species: Homo sapiens; assay: Cytotoxicity against human GIN8 cells assessed as reduction in cell viability at 5 ug/ml measured after 48 hrs using PVPVA-formulated compound by Prestoblue assay; format: functional, cell-based
Procedure, shortened: (§4)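 Inhibitor either dissolved in DMSO, inkjet-printed into polymer, or suspended in PBS, then diluted in DMEM. Polymer-alone and untreated controls included. Viability read by PrestoBlue after 48 h, mean ± SD.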

[12] = Cytotoxicity against human GCE28 cells derived from central tumor core of GBM patient assessed as reduction in cell viability measured after 48 hrs by Prestoblue assay; format: functional, cell-based
Procedure, shortened: (§5)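 Compounds diluted in DMEM containing 10% FBS and applied for 48 h. Viability read by PrestoBlue. IC50 calculated from three independent experiments, mean ± SE. Two-way ANOVA with Dunnett's multiple comparisons test.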

Homo sapiens [13] = species: Homo sapiens; assay: Cytotoxicity against human GIN8 cells assessed as reduction in cell viability at 5 ug/ml measured after 48 hrs using Pluronic-F68-formulated compound by Prestoblue assay; format: functional, cell-based; procedure, shortened: as §4
Homo sapiens [14] = species: Homo sapiens; assay: Induction of necrosis in human GIN28 cells assessed as induction of nuclear membrane permeability at 12.5 uM measured after 48 hrs by Hoechst 33342/propidium iodide staining based fluorescence microscopy analysis; format: functional, cell-based; procedure, shortened: as §2
Homo sapiens [15] = species: Homo sapiens; assay: Induction of apoptotic death in human GCE28 cells assessed as presence of apoptotic bodies at 12.5 uM measured after 48 hrs by Hoechst 33342/propidium iodide staining based fluorescence microscopy analysis; format: functional, cell-based; procedure, shortened: as §2
Homo sapiens [16] = species: Homo sapiens; assay: Induction of apoptosis in human GIN8 cells assessed as increase in caspase 3/7 activation at 12.5 uM measured after 48 hrs by CellEvent caspase 3/7 probe based fluorescence analysis; format: functional, cell-based; procedure, shortened: as §3
Homo sapiens [17] = species: Homo sapiens; assay: Induction of apoptotic death in human GIN8 cells assessed as […] at 12.5 uM measured after 48 hrs by Hoechst 33342/propidium iodide staining based fluorescence microscopy analysis; format: functional, cell-based; procedure, shortened: as §2
Homo sapiens [18] = species: Homo sapiens; assay: Induction of apoptotic death in human GCE28 cells assessed as […] at 12.5 uM measured after 48 hrs by Hoechst 33342/propidium iodide staining based fluorescence microscopy analysis; format: functional, cell-based; procedure, shortened: as §2
Homo sapiens [19] = species: Homo sapiens; assay: Cytotoxicity against human GCE28 cells assessed as cell viability at 5 ug/ml measured after 48 hrs using compound suspended in PBS by Prestoblue assay; format: functional, cell-based; procedure, shortened: as §4
Homo sapiens [20] = species: Homo sapiens; assay: Cytotoxicity against human GIN28 cells assessed as cell viability at 5 ug/ml measured after 48 hrs using compound suspended in PBS by Prestoblue assay; format: functional, cell-based; procedure, shortened: as §4
Homo sapiens [21] = species: Homo sapiens; assay: Cytotoxicity against human GCE28 cells assessed as reduction in cell viability at 5 ug/ml measured after 48 hrs using compound dissolved in DMSO by Prestoblue assay; format: functional, cell-based; procedure, shortened: as §4
Homo sapiens [22] = species: Homo sapiens; assay: Cytotoxicity against human GCE28 cells assessed as reduction in cell viability at 5 ug/ml measured after 48 hrs using PVPVA-formulated compound by Prestoblue assay; format: functional, cell-based; procedure, shortened: as §4
Homo sapiens [23] = species: Homo sapiens; assay: Induction of apoptotic death in human GIN28 cells assessed as presence of apoptotic bodies at 12.5 uM measured after 48 hrs by Hoechst 33342/propidium iodide staining based fluorescence microscopy analysis; format: functional, cell-based; procedure, shortened: as §2
Homo sapiens [24] = species: Homo sapiens; assay: Cytotoxicity against human GIN8 cells assessed as reduction in cell viability at 5 ug/ml measured after 48 hrs using compound dissolved in DMSO by Prestoblue assay; format: functional, cell-based; procedure, shortened: as §4
[25] = Synergistic cytotoxicity against human GIN8 cells assessed as combination index measured after 48 hrs in presence of 3-(4-chlorophenyl)-1-(2-chloro-2-phenylethyl)pyrazolo[3,4-d]pyrimidin-4-amine by Chou-Talalay assay; format: functional
Procedure, shortened: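 Two kinase inhibitors were combined at a 1:1 molar ratio, diluted in DMEM with 10% FBS, and incubated with the GBM cells for 48 h. Viability was read by PrestoBlue. Combination index values were calculated from three independent IC50 experiments (n = 3) and are reported as mean ± SD.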

[26] = Cytotoxicity against human GIN28 cells derived from invasive region of GBM patient assessed as reduction in cell viability measured after 48 hrs by Prestoblue assay; format: functional, cell-based; procedure, shortened: as §5
Homo sapiens [27] = species: Homo sapiens; assay: Induction of apoptotic death in human GCE28 cells assessed as nuclear fragmentation at 12.5 uM measured after 48 hrs by Hoechst 33342/propidium iodide staining based fluorescence microscopy analysis; format: functional, cell-based; procedure, shortened: as §2
Homo sapiens [28] = species: Homo sapiens; assay: Cytotoxicity against human GIN28 cells assessed as reduction in cell viability at 5 ug/ml measured after 48 hrs using PVPVA-formulated compound by Prestoblue assay; format: functional, cell-based; procedure, shortened: as §4
Homo sapiens [29] = species: Homo sapiens; assay: Cytotoxicity against human GIN8 cells assessed as reduction in cell viability at 5 ug/ml measured after 48 hrs using Tween 80-formulated compound by Prestoblue assay; format: functional, cell-based; procedure, shortened: as §4
[30] = Additive cytotoxicity against human GIN28 cells assessed as combination index measured after 48 hrs in presence of 2-[[4-(2-phenylethylamino)-1-[styryl]pyrazolo[3,4-d]pyrimidin-6-yl]amino]ethanol by Chou-Talalay assay; format: functional; procedure, shortened: as §1
Homo sapiens [31] = species: Homo sapiens; assay: Induction of apoptosis in human GIN28 cells assessed as increase in caspase 3/7 activation at 12.5 uM measured after 48 hrs by CellEvent caspase 3/7 probe based fluorescence analysis; format: functional, cell-based; procedure, shortened: as §3
[32] = Cytotoxicity against human GIN8 cells derived from invasive region of GBM patient assessed as reduction in cell viability measured after 48 hrs by Prestoblue assay; format: functional, cell-based; procedure, shortened: as §5
Homo sapiens [33] = species: Homo sapiens; assay: Induction of necrosis in human GIN8 cells assessed as induction of nuclear membrane permeability at 12.5 uM measured after 48 hrs by Hoechst 33342/propidium iodide staining based fluorescence microscopy analysis; format: functional, cell-based; procedure, shortened: as §2
Homo sapiens [34] = species: Homo sapiens; assay: Cytotoxicity against human GIN8 cells assessed as cell viability at 5 ug/ml measured after 48 hrs using compound suspended in PBS by Prestoblue assay; format: functional, cell-based; procedure, shortened: as §4
Homo sapiens [35] = species: Homo sapiens; assay: Cytotoxicity against human GIN28 cells assessed as reduction in cell viability at 5 ug/ml measured after 48 hrs using compound dissolved in DMSO by Prestoblue assay; format: functional, cell-based; procedure, shortened: as §4
Homo sapiens [36] = species: Homo sapiens; assay: Cytotoxicity against human GIN28 cells assessed as reduction in cell viability at 5 ug/ml measured after 48 hrs using Pluronic-F68-formulated compound by Prestoblue assay; format: functional, cell-based; procedure, shortened: as §4
[37] = Apparent water solubility of the compound in PBS formulated with 900 ug/ml of polymer Pluronic F-68 at 100 ug/ml by UV-Visible spectral analysis; format: physicochemical; conditions: buffer
Homo sapiens [38] = species: Homo sapiens; assay: Induction of necrosis in human GCE28 cells assessed as induction of nuclear membrane permeability at 12.5 uM measured after 48 hrs by Hoechst 33342/propidium iodide staining based fluorescence microscopy analysis; format: functional, cell-based; procedure, shortened: as §2
[39] = Synergistic cytotoxicity against human GCE28 cells assessed as combination index measured after 48 hrs in presence of 3-(4-chlorophenyl)-1-(2-chloro-2-phenylethyl)pyrazolo[3,4-d]pyrimidin-4-amine by Chou-Talalay assay; format: functional; procedure, shortened: as §1
Homo sapiens [40] = species: Homo sapiens; assay: Cytotoxicity against human GIN28 cells assessed as reduction in cell viability at 5 ug/ml measured after 48 hrs using Tween 80-formulated compound by Prestoblue assay; format: functional, cell-based; procedure, shortened: as §4
Homo sapiens [41] = species: Homo sapiens; assay: Cytotoxicity against human GCE28 cells assessed as reduction in cell viability at 5 ug/ml measured after 48 hrs using Tween 80-formulated compound by Prestoblue assay; format: functional, cell-based; procedure, shortened: as §4
Homo sapiens [42] = species: Homo sapiens; assay: Cytotoxicity against human GCE28 cells assessed as reduction in cell viability at 5 ug/ml measured after 48 hrs using Pluronic-F68-formulated compound by Prestoblue assay; format: functional, cell-based; procedure, shortened: as §4

ClC(Cn1ncc2c(Nc3cccc(Br)c3)nc(SCCN3CCOCC3)nc21)c1ccccc1 (configuration not stated)
0.97: CI [5]
0.53: CI [25]
0.88: CI [39]
inactive: Activity (Homo sapiens [14]) | Activity (Homo sapiens [19]) | Activity (Homo sapiens [20]) | Activity (Homo sapiens [33]) | Activity (Homo sapiens [34]) | Activity (Homo sapiens [38])
7.2 µM: IC50 [12]
11.2 µM: IC50 [32]
active: Activity (Homo sapiens [2]) | Activity (Homo sapiens [6]) | Activity (Homo sapiens [7]) | Activity (Homo sapiens [9]) | Activity (Homo sapiens [10]) | Activity (Homo sapiens [11]) | Activity (Homo sapiens [13]) | Activity (Homo sapiens [15]) | Activity (Homo sapiens [16]) | Activity (Homo sapiens [17]) | Activity (Homo sapiens [18]) | Activity (Homo sapiens [21]) | Activity (Homo sapiens [22]) | Activity (Homo sapiens [23]) | Activity (Homo sapiens [24]) | Activity (Homo sapiens [27]) | Activity (Homo sapiens [28]) | Activity (Homo sapiens [29]) | Activity (Homo sapiens [31]) | Activity (Homo sapiens [35]) | Activity (Homo sapiens [36]) | Activity (Homo sapiens [40]) | Activity (Homo sapiens [41]) | Activity (Homo sapiens [42])
Soluble: solubility [3] | solubility [8] | solubility [37]
0.76: CI [1]
0.9: CI [30]
7.7 µM: IC50 [26]
0.99: CI [4]
